# PubChem BioAssay
# Active and inactive are the calls of the source.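 How the source made its calls, unless noted: active means viability at or below 10% of carrier control in both of two separate runs; inconclusive means viability at or below 10% in only one of the two runs; inactive means the rest.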
# How the values were obtained:
# [1] = reducers of endogenous Her2 protein level, primary screen, SKBR3 breast tumor cells, AlphaScreen, ATP viability (AID 461;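 active means Her2 level under about 52% in both replicate screens, with viability over 70% of control, limit read from the data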;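 on Her2 level: lower value means less Her2 protein in the cells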;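 on viability: percent of carrier control wells set as 100% viability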); conditions: 18-24 h, measured here: SKBR3 viability, ATP luminescence, at 10 µM
# [2] = biological target: Receptor tyrosine-protein kinase erbB-2 (Homo sapiens) (UniProt P04626); experiment: as above; conditions: 18-24 h, at 10 µM, stronger effect = lower value
# [3] = SK-BR-3 cell growth inhibitors, pilot screen, 24 h, human (AID 572); conditions: SK-BR-3 viability, CellTiter-Glo luminescence, at 10 µM, stronger effect = lower value;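 further: compound exposure lasted between 18 and 24 h rather than exactly 24 h; 100% = carrier-treated control wells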
# [4] = HUVEC growth inhibition – cell-based, human, primary screen (AID 575;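 active means viability at or below 30% in both replicate assays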;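 further: 100% = median of untreated cell wells with 0.1% DMSO on each plate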); conditions: HUVEC proliferation, CellTiter-Glo luminescence, 72 h; at 10 µM; stronger effect = lower value
# Method in brief: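 System – primary HUVEC, no more than 12 passages · Medium – Low-serum (2% FBS) EBM, supplemented · Times – 72 h exposure, 37 °C, 5% CO2, 30 min RT equilibration · Measured by – luminescent ATP assay · Read-out – % viability relative to median vehicle-well signal on each plate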
# [5] = growth inhibitors of H69AR lung tumor, primary screen, human, duplicate replicates (AID 580;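 active means viability at or under a set limit in both replicates, limit being median viability minus 3 SD, cut at about 48% in these data, passing the limit was not always enough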;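 further: 100% = mean luminescence of untreated wells and 0% = no signal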); conditions: H69AR lung tumor cells viability, ATP luminescence, 72 h; at 10 µM; stronger effect = lower value
# [6] = reversal of MRP1-mediated doxorubicin resistance, pilot screen, H69AR cells, doxorubicin co-treatment (AID 601;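 active means viability loss from added drug above about 55%, and viability with drug at most 40%, in both replicates, limit read from the data, passing the limit was not always enough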); conditions: CellTiter-Glo, 72 h, at 10 µM; for differential viability (reversal): stronger effect = higher value
# [7] = 384-well plate pilot, post-Golgi transport modulator project, inhibition of yeast transport mutant growth (AID 636; in the data active means inhibition above about 31%); conditions: absorbance 615 nm, about 18 h, stronger effect = higher value
# [8] = growth suppression of yeast trafficking mutant, preliminary HTS, modulators of trafficking downstream of Golgi apparatus project, 1536-format plate, OD 615 nm (AID 637; in the data active means inhibition above about 30%); conditions: yeast transport mutant growth, absorbance 615 nm, 18 h; stronger effect = higher value
# [9] = H69AR cells + 2 uM doxorubicin, measured here: viability with 2 uM doxorubicin, stronger effect = lower value
# [10] = H69AR cells, compound alone cytotoxicity
# Sequence of Receptor tyrosine-protein kinase erbB-2 (Homo sapiens) (P04626 whole entry, looked up): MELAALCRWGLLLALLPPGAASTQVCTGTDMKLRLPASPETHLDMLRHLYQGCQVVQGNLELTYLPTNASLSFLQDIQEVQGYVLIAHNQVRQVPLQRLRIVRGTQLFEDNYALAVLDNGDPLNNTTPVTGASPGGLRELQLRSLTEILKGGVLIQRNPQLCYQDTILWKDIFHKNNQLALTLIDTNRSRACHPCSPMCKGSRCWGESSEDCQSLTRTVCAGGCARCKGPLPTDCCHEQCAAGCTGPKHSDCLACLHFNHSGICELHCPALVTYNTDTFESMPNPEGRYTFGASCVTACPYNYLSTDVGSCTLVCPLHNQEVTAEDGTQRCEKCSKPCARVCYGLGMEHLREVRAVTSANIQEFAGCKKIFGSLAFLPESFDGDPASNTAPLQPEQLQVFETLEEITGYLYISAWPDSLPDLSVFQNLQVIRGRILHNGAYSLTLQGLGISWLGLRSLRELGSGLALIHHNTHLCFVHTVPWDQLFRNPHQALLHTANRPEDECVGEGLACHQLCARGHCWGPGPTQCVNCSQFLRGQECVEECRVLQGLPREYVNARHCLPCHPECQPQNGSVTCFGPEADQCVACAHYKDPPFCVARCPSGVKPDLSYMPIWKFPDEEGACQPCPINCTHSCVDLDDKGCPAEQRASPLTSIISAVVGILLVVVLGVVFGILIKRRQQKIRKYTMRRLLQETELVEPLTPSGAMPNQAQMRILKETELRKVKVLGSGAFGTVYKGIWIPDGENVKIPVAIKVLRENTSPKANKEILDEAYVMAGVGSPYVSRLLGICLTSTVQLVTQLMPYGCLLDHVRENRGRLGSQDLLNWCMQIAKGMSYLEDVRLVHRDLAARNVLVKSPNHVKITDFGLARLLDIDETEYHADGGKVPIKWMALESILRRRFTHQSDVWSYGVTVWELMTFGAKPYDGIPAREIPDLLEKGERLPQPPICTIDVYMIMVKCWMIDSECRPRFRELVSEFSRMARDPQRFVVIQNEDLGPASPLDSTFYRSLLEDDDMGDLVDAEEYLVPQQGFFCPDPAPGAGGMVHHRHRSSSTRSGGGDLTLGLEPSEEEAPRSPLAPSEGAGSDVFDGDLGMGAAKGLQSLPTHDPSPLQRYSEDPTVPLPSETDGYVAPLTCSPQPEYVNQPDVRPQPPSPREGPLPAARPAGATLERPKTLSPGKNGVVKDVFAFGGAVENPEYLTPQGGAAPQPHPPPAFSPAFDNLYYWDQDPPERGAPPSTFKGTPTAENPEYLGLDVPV
smiles,measurement,setting,value
Cc1ccc2[nH]c3c(c2c1)CCc1cn[nH]c1-3,viability,[1],132%
same,Her2 level,[2],68% (inactive)
same,viability,[3],132% (inactive)
same,viability,[4],66.4% (inactive)
same,viability,[5],38.4% (active)
same,differential viability (reversal),[6]; H69AR cells + 2 uM doxorubicin,-18.3% (inactive)
same,viability,[6]; [9],56.7%
same,viability,[6]; [10],38.4%
same,inhibition,[7],-0.8% (inactive)
same,inhibition,[8],-8.23% (inactive)
CC(=O)Nc1ccc(S(=O)(=O)Nc2nc3ccccc3nc2N2CCCC2)cc1,viability,[1],99.5%
same,Her2 level,[2],98% (inactive)
same,viability,[3],99.5% (inactive)
same,viability,[4],93.7% (inactive)
same,viability,[5],92.3% (inactive)
same,differential viability (reversal),[6]; H69AR cells + 2 uM doxorubicin,-8.08% (inactive)
same,viability,[6]; [9],100%
same,viability,[6]; [10],92.3%
same,inhibition,[7],-7.87% (inactive)
same,inhibition,[8],3.61% (inactive)
COc1cc(OC)c(C(=O)Nc2ncn[nH]2)cc1OC,viability,[1],102%
same,Her2 level,[2],122% (inactive)
same,viability,[3],102% (inactive)
same,viability,[4],95.4% (inactive)
same,viability,[5],95% (inactive)
same,differential viability (reversal),[6]; H69AR cells + 2 uM doxorubicin,-6.38% (inactive)
same,viability,[6]; [9],101%
same,viability,[6]; [10],95%
same,inhibition,[7],1.97% (inactive)
same,inhibition,[8],-6.72% (inactive)
O=C(CN1CCN(c2cccc(Cl)c2)CC1)N1CCCC1,viability,[1],105%
same,Her2 level,[2],102% (inactive)
same,viability,[3],105% (inactive)
same,viability,[4],110% (inactive)
same,viability,[5],78.8% (inactive)
same,differential viability (reversal),[6]; H69AR cells + 2 uM doxorubicin,-2.74% (inactive)
same,viability,[6]; [9],81.5%
same,viability,[6]; [10],78.8%
same,inhibition,[7],-6.75% (inactive)
same,inhibition,[8],-7.46% (inactive)
COc1ccc(-c2cc(C(=O)NCc3ccc(Cl)cc3)no2)cc1OC,viability,[1],92.5%
same,Her2 level,[2],88.5% (inactive)
same,viability,[3],92.5% (inactive)
same,viability,[4],83% (inactive)
same,viability,[5],100% (inactive)
same,differential viability (reversal),[6]; H69AR cells + 2 uM doxorubicin,0.66% (inactive)
same,viability,[6]; [9],99.5%
same,viability,[6]; [10],100%
same,inhibition,[7],-6.35% (inactive)
same,inhibition,[8],-0.33% (inactive)
Cc1cc(C)n(-c2nc3ccccc3c(=O)n2OCCOc2ccccc2)n1,viability,[1],78%
same,Her2 level,[2],93% (inactive)
same,viability,[3],78% (inactive)
same,viability,[4],97.2% (inactive)
same,viability,[5],89.6% (inactive)
same,differential viability (reversal),[6]; H69AR cells + 2 uM doxorubicin,10.3% (inactive)
same,viability,[6]; [9],79.3%
same,viability,[6]; [10],89.6%
same,inhibition,[7],-0.13% (inactive)
same,inhibition,[8],-6.07% (inactive)
Cc1cc(C)nc(Sc2ccc3nnc(C(F)(F)C(F)(F)C(F)(F)F)n3n2)n1,viability,[1],83.5%
same,Her2 level,[2],86.5% (inactive)
same,viability,[3],83.5% (inactive)
same,viability,[4],99.6% (inactive)
same,viability,[5],102% (inactive)
same,differential viability (reversal),[6]; H69AR cells + 2 uM doxorubicin,14.1% (inactive)
same,viability,[6]; [9],87.6%
same,viability,[6]; [10],102%
same,inhibition,[7],-6.89% (inactive)
same,inhibition,[8],3.93% (inactive)
O=C(CNC1CCCCCC1)Nc1ccc(S(=O)(=O)NC2CC2)cc1,viability,[1],100%
same,Her2 level,[2],87% (inactive)
same,viability,[3],100% (inactive)
same,viability,[4],64.8% (inactive)
same,viability,[5],93.7% (inactive)
same,differential viability (reversal),[6]; H69AR cells + 2 uM doxorubicin,5.79% (inactive)
same,viability,[6]; [9],87.9%
same,viability,[6]; [10],93.7%
same,inhibition,[7],-4.53% (inactive)
same,inhibition,[8],-0.48% (inactive)
COc1cccc(NS(=O)(=O)c2cc(C)sc2C)c1,viability,[1],93.5%
same,Her2 level,[2],94% (inactive)
same,viability,[3],93.5% (inactive)
same,viability,[4],97.5% (inactive)
same,viability,[5],94.3% (inactive)
same,differential viability (reversal),[6]; H69AR cells + 2 uM doxorubicin,2.18% (inactive)
same,viability,[6]; [9],92.1%
same,viability,[6]; [10],94.3%
same,inhibition,[7],-2.89% (inactive)
same,inhibition,[8],-6.67% (inactive)
CCC1C(=O)N=C(SCC(=O)Nc2cccc3ccccc23)NC1=O (stereo not given),viability,[1],112%
same,Her2 level,[2],100% (inactive)
same,viability,[3],112% (inactive)
same,viability,[4],106% (inactive)
same,viability,[5],82.3% (inactive)
same,differential viability (reversal),[6]; H69AR cells + 2 uM doxorubicin,-9.84% (inactive)
same,viability,[6]; [9],92.1%
same,viability,[6]; [10],82.3%
same,inhibition,[7],-3.24% (inactive)
same,inhibition,[8],0.63% (inactive)
O=C(Nc1ccccc1C(=O)N1CCCCCC1)c1cccc(S(=O)(=O)N2CCOCC2)c1,viability,[1],95.5%
same,Her2 level,[2],96% (inactive)
same,viability,[3],95.5% (inactive)
same,viability,[4],94.1% (inactive)
same,viability,[5],95.5% (inactive)
same,differential viability (reversal),[6]; H69AR cells + 2 uM doxorubicin,-7.13% (inactive)
same,viability,[6]; [9],103%
same,viability,[6]; [10],95.5%
same,inhibition,[7],-1.84% (inactive)
same,inhibition,[8],-1.45% (inactive)
CCOC(=O)c1c(C)oc2ccc(OCC(N)=O)cc12,viability,[1],120%
same,Her2 level,[2],95% (inactive)
same,viability,[3],120% (inactive)
same,viability,[4],72.3% (inactive)
same,viability,[5],97.1% (inactive)
same,differential viability (reversal),[6]; H69AR cells + 2 uM doxorubicin,1.68% (inactive)
same,viability,[6]; [9],95.4%
same,viability,[6]; [10],97.1%
same,inhibition,[7],-0.79% (inactive)
same,inhibition,[8],-5.4% (inactive)
Cc1ccc(-c2nc(CS(=O)CC(=O)NCCN(CC(C)C)CC(C)C)c(C)o2)cc1 (stereo not given),viability,[1],81%
same,Her2 level,[2],84.5% (inactive)
same,viability,[3],81% (inactive)
same,viability,[4],86.4% (inactive)
same,viability,[5],103% (inactive)
same,differential viability (reversal),[6]; H69AR cells + 2 uM doxorubicin,19.8% (inactive)
same,viability,[6]; [9],83.6%
same,viability,[6]; [10],103%
same,inhibition,[7],-5.2% (inactive)
same,inhibition,[8],0.97% (inactive)
COCCn1c(=NC(=O)CSC(C)=O)sc2cc(F)ccc21,viability,[1],85%
same,Her2 level,[2],82.5% (inactive)
same,viability,[3],85% (inactive)
same,viability,[4],75.4% (inactive)
same,viability,[5],58.2% (inactive)
same,differential viability (reversal),[6]; H69AR cells + 2 uM doxorubicin,0.03% (inactive)
same,viability,[6]; [9],58.2%
same,viability,[6]; [10],58.2%
same,inhibition,[7],-3.16% (inactive)
same,inhibition,[8],-2.86% (inactive)
